These results are taken from ChEMBL document CHEMBL1781938, “New 3-, 8-disubstituted pyrazolo[5,1-c][1,2,4]benzotriazines useful for studying the interaction with the HBp-3 area (hydrogen bond point area) in the benzodiazepine site on the γ-aminobutyric acid type A (GABAA) receptor” (Bioorg Med Chem, 2011).

One may read the Ki as a dissociation constant, usually derived from enzyme kinetics or from competition with a known ligand. A higher Ki goes with a looser hold on the target.

Assay [1] is described as follows: Displacement of [3H]Ro151788 from bovine GABA-A receptor. Also noted: species or system Bos taurus. Summed up:
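Competition binding against [3H]flumazenil (Ro 15-1788) at the benzodiazepine site, using bovine cerebral cortex membranes diluted in 50 mM Tris–citrate pH 7.4. Protein was measured by the Lowry method. Each compound was run at six or more concentrations. Ki was derived only for compounds giving more than 80% inhibition of specific binding at 10 µM.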

The species named for another assay is Bos taurus. The assay is described as follows: Displacement of [3H]Ro151788 from bovine GABA-A receptor at 10 uM. A digest of the protocol: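 Bovine cerebral cortex membranes diluted in 50 mM Tris–citrate buffer pH 7.4, with protein measured by Lowry. Specific binding of [3H]flumazenil (Ro 15-1788) was read as percent inhibition with test compound at a fixed 10 µM. Compounds inhibiting by more than 80% went on to Ki determination.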

In turn, `COc1ccc(-c2ccc3c(c2)n2ncc(I)c2n[n+]3[O-])cc1` registered a Ki in assay [1] of 241 nM. Moreover, the Activity in the assay listed under Bos taurus was > 80%.
In turn, `COc1ccc(-c2ccc3c(c2)n2ncc(C(=O)OCc4cccs4)c2n[n+]3[O-])cc1` yielded a Ki in assay [1] of 29.4 nM. In addition, the Activity in the assay filed under Bos taurus was > 80%.
As to `[O-][n+]1nc2c(I)cnn2c2cc(-c3ccsc3)ccc21`, the Ki in assay [1] came out at 56 nM. Moreover, in the assay filed under Bos taurus, the Activity was > 80%.
Taken in the same sequence, the figures for `[O-][n+]1nc2c(-c3ccsc3)cnn2c2cc(-c3ccco3)ccc21` were 209 nM and > 80%.
In assay [1], `[O-][n+]1nc2c(-c3ccsc3)cnn2c2cc(-c3ccsc3)ccc21` came in with a Ki of 357 nM. For the same compound, the Activity in the assay listed under Bos taurus was > 80%.
Regarding `[O-][n+]1nc2c(I)cnn2c2cc(-c3ccccc3O)ccc21`, in assay [1], affinity was put at a Ki of 2480 nM. Moreover, in the assay listed under Bos taurus, the Activity was > 80%.
For `O=C(c1ccco1)c1cnn2c1n[n+]([O-])c1ccc(-c3ccc[nH]3)cc12`, in that order: 63 nM and > 80%.
As to `COc1ccc(-c2ccc3c(c2)n2ncc(C(=O)c4ccco4)c2n[n+]3[O-])cc1`, in assay [1], affinity was put at a Ki of 239 nM. The Activity in the assay filed under Bos taurus was > 80%.
As to `COc1ccc(-c2ccc3c(c2)n2ncc(-c4ccsc4)c2n[n+]3[O-])cc1`, the affinity in assay [1] corresponds to a Ki of 817 nM. Further, the Activity in the assay filed under Bos taurus was > 80%.
For the compound `[O-][n+]1nc2c(I)cnn2c2cc(-c3ccncc3)ccc21`, the Ki in assay [1] worked out at 2380 nM. The Activity in the assay listed under Bos taurus was > 80%.
For `[O-][n+]1nc2c(-c3ccsc3)cnn2c2cc(-c3cccs3)ccc21`, in that order: 370 nM and > 80%.
In assay [1], `[O-][n+]1nc2c(I)cnn2c2cc(-c3cccs3)ccc21` had a Ki of 202 nM. For the same compound, in the assay listed under Bos taurus, the Activity was > 80%.
Regarding `[O-][n+]1nc2c(-c3ccsc3)cnn2c2cc(-c3ccc[nH]3)ccc21`, the Ki in assay [1] came to 19.4 nM. Moreover, the Activity in the assay listed under Bos taurus is > 80%.
With `O=C(c1ccco1)c1cnn2c1n[n+]([O-])c1ccc(-c3ccco3)cc12`, the Ki in assay [1] worked out at 857 nM. In the assay listed under Bos taurus, the Activity is > 80%.
Consider `O=C(OCc1cccs1)c1cnn2c1n[n+]([O-])c1ccc(-c3ccco3)cc12`, for which, in assay [1], affinity was put at a Ki of 54.8 nM. The Activity in the assay filed under Bos taurus is > 80%.
In assay [1], `COc1ccccc1-c1ccc2c(c1)n1ncc(I)c1n[n+]2[O-]` had a Ki of 305 nM. In the assay listed under Bos taurus, the Activity is > 80%.
Taken in the same sequence, the figures for `CC(C)(C)OC(=O)n1cccc1-c1ccc2c(c1)n1ncc(C(=O)OCc3cccs3)c1n[n+]2[O-]` were 395 nM and > 80%.
The compound `[O-][n+]1nc2c(-c3ccsc3)cnn2c2cc(-c3ccccc3)ccc21` yielded a Ki in assay [1] of 642 nM. Moreover, the Activity in the assay filed under Bos taurus is > 80%.
Taken in the same sequence, the figures for `[O-][n+]1nc2c(I)cnn2c2cc(-c3ccc[nH]3)ccc21` were 25 nM and > 80%.
Compound `[O-][n+]1nc2c(-c3ccc[nH]3)cnn2c2cc(-c3ccsc3)ccc21` registered a Ki in assay [1] of 48.3 nM. For the same compound, the Activity in the assay filed under Bos taurus was > 80%.
`[O-][n+]1nc2c(-c3ccco3)cnn2c2cc(-c3ccsc3)ccc21` showed a Ki in assay [1] of 26.9 nM. In addition, the Activity in the assay filed under Bos taurus is > 80%.
For the compound `COC(=O)c1cnn2c1n[n+]([O-])c1ccc(-c3ccc[nH]3)cc12`, in assay [1], the Ki worked out at 14.9 nM. Also, in the assay filed under Bos taurus, the Activity was > 80%.
With `[O-][n+]1nc2c(I)cnn2c2cc(-c3ccco3)ccc21`, the affinity in assay [1] corresponds to a Ki of 190 nM. Also, the Activity in the assay filed under Bos taurus was > 80%.
